The source of these data is article PMC5299595 (Fitoterapia, 2016).

Entries after “also recorded” stand apart in the source; their conditions may differ. Where a name gives a salt, the structure may show the parent alone. Read-outs that look alike come from different tables or passages of the source.

Data set [1] is described as follows: DPPH free radical scavenging assay. The following applies: read-out: EC50, DPPH free radical scavenging; DPPH 300 μM, 5 minutes.
In data set [2] the test system is α4β2- and α7-nicAchRs. Particulars: previously reported, ref Littleton et al. (2005) [15], cited from earlier work.
The target of data set [3] is α4β2-nicAchR. Particulars: read-out: Ki α4β2-nicAchR, cited from earlier work.
Data set [4] addresses T1, DAT (Rattus norvegicus, UniProt P23977). Particulars: cited from earlier work.
In data set [5] the test system is α4β2- and α7-nicAchRs. Particulars: α7 vs α4β2, based on comparison of Ki's.
Data set [6] relates to nicAchRs in SH-SY5Y cells. As to the kind of experiment: 45Ca2+ entry in SH-SY5Y cells. It counts as cell-based, human.
Data set [7] concerns the target α7-nicAchR. Particulars: read-out: Ki α7-nicAchR, cited from earlier work.
Data set [8] addresses α4β2-nicAchR (Rattus norvegicus, UniProt P09483+P12390). As to the kind of experiment: [3H]-cytisine competition binding in rat cortical membranes. The following applies: read-out: Ki, [3H]-cytisine binding (α4β2-nicAchR).
A further data set has as its system rabbits. Particulars: intravenous; cited from earlier work.
Data set [9] concerns the target T1, DAT. It is filed as in vivo. Put shortly:
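High-speed chronoamperometry with Nafion-coated carbon fibre microelectrodes in the dorsal striatum of isoflurane-anaesthetised rats. Clearance of locally applied exogenous DA used to gauge DAT function, and test compound also applied locally in the striatum.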

Another data set deals with cats. Particulars: intravenous; cited from earlier work.
Data set [10] addresses T1, DAT. As to the kind of experiment: DAT-mediated [3H]-DA uptake in rat striatal synaptosomes. Particulars: read-out: IC50, DAT-mediated [3H]-DA uptake. It is filed as biochemical. Put shortly:
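Striata from CO2-anaesthetised adult male Sprague-Dawley rats (200–250 g) homogenised in pH 7.4 HEPES uptake buffer (100 μM pargyline, 0.32 M sucrose). Synaptosomes taken as the 16,000 × g pellet after a 1,000 × g spin. Test compound (final 1 mM – 0.1 nM; DMSO ≤1.0%) preincubated 10 min at 37°C. [3H]-DA (15–30 nM final) uptake for 5 min at 37°C, stopped on ice, GF/C filtration, scintillation counting. Non-specific uptake defined with 10 μM GBR-12909.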

The target of a further data set is nicAchRs. Put plainly: [3H]-epibatidine competition binding in rat cortical membranes. The following applies: read-out: Ki, [3H]-epibatidine binding.
Another data set concerns mice. Particulars: cited from earlier work.
For data set [11], the system named is rat striatal slices preloaded with [3H]-DA. Put plainly: Fractional [3H] release from [3H]-DA preloaded superfused rat striatal slices. It is filed as cell-based. Put shortly:
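Rat coronal striatal slices (500 μm, 6–8 mg) equilibrated 30 min at 34°C in oxygenated Krebs' buffer (pH 7.4), then preloaded with 0.1 μM [3H]-DA for 30 min. Superfused at 34°C, 1 ml/min, with buffer containing 10 μM pargyline and 10 μM nomifensine. Two 4-min basal samples taken after 60 min. Test compound (10, 100 or 1000 μM) then perfused per chamber, or 100 μM given after 20 min of 10 μM MEC or vehicle. Compared with vehicle-treated slices by Bonferroni post-hoc test; n = 4–10 rats.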

Data set [12] concerns the target α7-nicAchR (Rattus norvegicus, UniProt Q05941). As to the kind of experiment: [3H]-MLA competition binding in rat hippocampal membranes. Particulars: read-out: Ki, [3H]-MLA binding (α7-nicAchR).
In data set [13] the target is T1, DAT. Put plainly: [3H]-GBR12935 competition binding in rat striatal membranes. The following applies: read-out: Ki, [3H]-GBR12935 binding. The procedure, abridged: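 Striatal tissue homogenised in 120 mM NaCl/50 mM Tris-HCl (pH 7.4), spun at 25,000 × g for 20 min at 4°C, then washed thrice in the same buffer plus 0.01% FBS. Membranes (1 mg/ml final) preincubated 15 min with test compound (final 1.0 mM – 0.1 nM; DMSO <0.1%). 1 nM [3H]-GBR12935 then added for 1 h at room temperature. GF/B filtration and scintillation counting; non-specific binding defined with 10 μM GBR12909.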

The conditions of data set [14]: PubChem data; cited from earlier work.
The test system of data set [15] is rat striatal slices preloaded with [3H]-DA. Particulars: cited from earlier work.

In the case of `O=c1c(O)c(-c2ccc(O)c(O)c2)oc2cc(O)cc(O)c12` [Quercetin], in [1], the EC50 amounted to 11.2 µM.
In the case of `CN1CCC[C@H]1c1cccnc1` [Nicotine, (−)-nicotine], the DDR value is reported as 13.00 ^6 with α4β2- and α7-nicAchRs [2]; 13.00 in the data set on α4β2- and α7-nicAchRs [2] (listed as nicotine). Further, the Ki was 0.00096 µM at α4β2-nicAchR [3] (ref Rueter et al. (2006)) and 1.45 µM at α7-nicAchR [7] (ref Rueter et al. (2006)). The “Activity at the DAT” value at DAT [4] (rat striatal synaptosomes) is “inactive”. Moreover, the “NicAchR Selectivity (-fold difference)” value with α4β2- and α7-nicAchRs [5] is 1508 -fold. The “45Ca2+ entry, increase above basal” value in [6] (10 μM, LCaq experiments (Fig. 1A)) worked out at 374.4%; in [6] (10 μM, lobinaline experiments (Fig. 6A)) it was 196.6%.
On to `c1cncc([C@@H]2CCCCN2)c1` [anabasine], for which, in the data set with α4β2- and α7-nicAchRs [2], the DDR value was 4.16. For the same compound, the Ki on α4β2-nicAchR [3] was 0.065 µM; at α7-nicAchR [7] it was 0.058 µM.
Turning to `CN1CCCC2C(c3ccccc3)C(C3=NCCCC3)C(c3ccccc3)CC21` (stereo not drawn) [Lobinaline, lobinaline], the Ki was 1.07 µM at α4β2-nicAchR [8], 16.2 µM on nicAchRs, 67.5 µM at α7-nicAchR [12] and 2.54 µM at DAT [13]. The “Effect on blood pressure” value in the data set on rabbits and with cats was “lower blood pressure” in each case. In addition, the Effect on respiration entry in the data set with rabbits and in the data set on cats was “unaffected” each time. For the same compound, the “Time after ejection at which effects on DA clearance are no longer significant” value at DAT [9] (local application in striatum) lay within 3 to 5 min. On DAT [9] (locally applied from a micropipette, n = 10, data not shown), the “Direct effect on electrochemical DA signal when locally applied alone” value is on record as “no direct effects”. In addition, at DAT [10], the IC50 was 12 µM. Besides, the “NicAchR Selectivity (-fold difference)” value in the data set on α4β2- and α7-nicAchRs [5] is 63 -fold. The “45Ca2+ entry, increase above basal” value in data set [6] (1 mM) worked out at 41.6%; in data set [6] (1 mM concomitantly with NIC 10 μM), 115.7%. Also, the “Effect of MEC on compound-induced 45Ca2+ entry” value in [6] (1 mM with MEC 1 μM) is recorded as “completely abolished”. For the same compound, the minimal lethal dose with mice (subcutaneous administration in mice) is reported as 800 mg/kg. For the same compound, the “Fractional [3H] release vs vehicle” value in data set [11] (10 μM) is listed as “not significantly increased”. Moreover, in [11] (100 μM after 10 μM MEC pretreatment for 20 minutes), the “Fractional [3H] release vs vehicle after MEC pretreatment” value is on record as “not significantly different; also recorded: no significant difference”. For the same compound, in data set [11] (100 μM, 8 minutes after treatment, MEC experiment set), the “Fractional [3H] release, greater than vehicle” value is 160%. The “Maximum fractional [3H] release, greater than vehicle treated” value in [11] (100 μM, maximum 12 minutes post-treatment, concentration-response studies) is listed as 186%; in data set [11] (1000 μM, maximum 8 minutes post-treatment), 494%. Also, the “Maximum fractional [3H] release, greater than vehicle treated controls” value in [11] (100 μM, maximum 16 minutes after treatment, MEC experiment set) amounted to 262%. Besides, the half-maximal effective concentration (EC50) in data set [1] was 18 µM. In [14], the hydrogen bond acceptors is reported as 2. The hydrogen bond donors in data set [14] is given as 0. Also, the molar fractivity in data set [14] is given as 82.47.
In the case of `CN1[C@@H](CC(=O)c2ccccc2)CCC[C@H]1C[C@H](O)c1ccccc1` [Lobeline, (−)-lobeline hydrochloride], the DDR value is on record as 6.27 ^6 in the data set on α4β2- and α7-nicAchRs [2]; 6.27 with α4β2- and α7-nicAchRs [2] (listed as lobeline). In addition, the Ki was 0.004 µM at α4β2-nicAchR [3] (ref Hojahmat et al. (2010)) and 6.26 µM at α7-nicAchR [7] (ref Hojahmat et al. (2010)). For the same compound, the “MEC sensitivity of evoked fractional [3H] release” value in data set [15] was “MEC-insensitive”. Also, the IC50 at DAT [4] (read-out: IC50, DAT inhibition) was 28.2 to 80 µM. Moreover, the “NicAchR Selectivity (-fold difference)” value with α4β2- and α7-nicAchRs [5] is given as 1565 -fold. The minimal lethal dose in the data set with mice (mouse, in vivo, sc) is on record as 300 mg/kg. Moreover, the EC50 in [1] worked out at 229 µM.
Take `CNC1(C)C2CCC(C2)C1(C)C` (stereo not drawn) [MEC, mecamylamine (MEC) hydrochloride]: the “Effect on 45Ca2+ entry” value in data set [6] (1 μM alone) was “unaffected; also recorded: did not affect”.
